Experimental data reported in ChEMBL document CHEMBL1141259, “Cytotoxic ent-kauranoids from the medicinal plant Isodon xerophilus” (J Nat Prod, 2007).

Legend:
Type in all cases: functional, cell-based
[1] = test system: K562; assay: Cytotoxicity against human K562 cells after 48 hrs; conditions: K562, 48 h
Outline: (§1)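 Human lines obtained from Shanghai Cell Bank and kept in RPMI1640 with hormone-free 15% heat-inactivated FBS, 2 mM glutamine, 100 U/mL penicillin G and 100 µg/mL streptomycin. Seeded in 96-well plates at 5 × 10^4 cells/mL (K562) or 4 × 10^4 cells/mL (MKN45, HepG2). Exposed to compounds for 48 h, then viability was read by CCK-8 at 450 and 650 nm. IC50 is from triplicate experiments.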

[2] = test system: MKN-45; assay: Cytotoxicity against human MKN45 cells after 48 hrs; conditions: MKN-45, 48 h; outline: as §1
[3] = test system: HepG2; assay: Cytotoxicity against human HepG2 cells after 48 hrs; conditions: HepG2, 48 h; outline: as §1

| SMILES | IC50 [1] | IC50 [2] | IC50 [3] |
| --- | --- | --- | --- |
| C=C1C(=O)[C@]23C[C@H]1CC[C@H]2[C@@]12CO[C@@]3(O)[C@@H](O)[C@@H]1[C@](C)(COC(C)=O)CC[C@H]2O [XEROPHILUSIN H] | > 10 µM | > 10 µM | > 10 µM |
| C=C1[C@@H](OC(C)=O)[C@]23[C@H](O)[C@H]1CC[C@H]2[C@]12CCCC(C)(C)[C@H]1[C@H](OC(C)=O)[C@]3(O)OC2 [RABDOTERNIN C] | > 10 µM | > 10 µM | > 10 µM |
| C=C1C(=O)[C@]23[C@H](O)[C@H]1C[C@H](O)[C@H]2[C@]12CCCC(C)(C)[C@H]1C(=O)[C@]3(O)[C@H]2O [PHYLLOSTACHYSIN A] | 6.6 µM | 3 µM | – |
| C=C1C(=O)[C@]23C[C@H]1CC[C@H]2[C@@]12CO[C@@]3(O)[C@@H](O)[C@@H]1C(C)(C)CC[C@H]2O [XEROPHILUSIN I] | 7.6 µM | 6.2 µM | 4 µM |
| C=C1C(=O)[C@]23[C@H](O)[C@H]1C[C@H](O)[C@H]2[C@]12CCCC(C)(C)[C@H]1[C@H](O)[C@]3(O)O[C@@H]2OC [XEROPHILUSIN XI] | > 10 µM | > 10 µM | > 10 µM |
| C=C1C(=O)[C@]23[C@H](O)[C@H]1CC[C@H]2[C@]12CCCC(C)(C)[C@H]1[C@H](O)[C@]3(O)OC2=O [XEROPHILUSIN N] | 1.2 µM | 4.8 µM | > 10 µM |
| C=C1C(=O)[C@]23[C@H](O)[C@H]1C[C@H](OC(C)=O)[C@H]2[C@]12CCCC(C)(C)[C@H]1C(=O)[C@]3(O)[C@H]2O [XEROPHILUSIN F] | 4.3 µM | > 10 µM | 4.9 µM |
| C=C1C(=O)[C@]23[C@H](O)[C@H]1C[C@H](OC(C)=O)[C@H]2[C@]12CCCC(C)(C)[C@H]1[C@H](O)[C@]3(O)O[C@@H]2OC [XEROPHILUSIN XII] | 3.6 µM | 2.1 µM | 4.9 µM |
| C=C1[C@@H](O)[C@]23[C@H](O)[C@H]1C[C@H](O)[C@H]2[C@]12CCCC(C)(C)[C@H]1[C@H](OC(C)=O)[C@]3(O)OC2 [RABDOTERNIN D] | > 10 µM | > 10 µM | > 10 µM |
| C=C1C(=O)[C@@]23[C@@H]4OC5O[C@@]2(O)[C@@H](O)[C@@H]2C(C)(C)CC[C@@H](O)[C@]52[C@@H]3CC[C@@H]14 [PONICIDIN] | 1.3 µM | > 10 µM | 0.96 µM |
| C=C1C(=O)[C@]23[C@H](O)[C@H]1CC[C@H]2[C@@]12C(OC)O[C@@]3(O)[C@@H](O)[C@@H]1C(C)(C)CC[C@H]2O (stereo not given in full) [RABDOTERNIN E] | 2.4 µM | > 10 µM | > 10 µM |
| C=C1C(=O)[C@]23[C@H](O)[C@H]1CC[C@H]2[C@@]12CO[C@@]3(O)[C@@H](O)[C@@H]1[C@](C)(COC(C)=O)CC[C@H]2O [xerophilusin G] | > 10 µM | > 10 µM | > 10 µM |
| C=C1C(=O)[C@]23[C@H](O)[C@H]1CC[C@H]2[C@@]12CCC[C@@]4(C)CO[C@H]1O[C@@]3(O)[C@@H](O)[C@H]42 [XEROPHILUSIN D] | 9 µM | 3.9 µM | 4.2 µM |
| C=C1C(=O)[C@]23[C@H](O)[C@H]1CC[C@H]2[C@]12CCC[C@@](C)(CO)[C@H]1[C@H](O)[C@]3(O)OC2 [XEROPHILUSIN IV] | > 10 µM | > 10 µM | > 10 µM |
| C=C1C(=O)[C@@]23[C@@H]4O[C@H]5O[C@@]2(O)[C@@H](O)[C@@H]2C(C)(C)CCC[C@]52[C@@H]3CC[C@@H]14 [XEROPHILUSIN B] | 4.1 µM | 0.4 µM | 3.9 µM |
| C=C1C(=O)[C@]23[C@H](O)[C@H]1CC[C@H]2[C@]12CCC[C@@](C)(COC(C)=O)[C@H]1[C@H](O)[C@]3(O)OC2 [LONGIKAURIN B] | 1.6 µM | 0.49 µM | 1.2 µM |

| SMILES | IC50 [1] | IC50 [2] | IC50 [3] |
| --- | --- | --- | --- |
| C=C1C(=O)[C@]23[C@H](O)[C@H]1C[C@H](O)[C@H]2[C@@]12CO[C@@]3(O)[C@@H](O)[C@@H]1[C@](C)(COC(C)=O)CC[C@H]2O [XEROPHILUSIN VI] | > 10 µM | > 10 µM | > 10 µM |
| C=C1C(=O)[C@]23[C@H](O)[C@H]1C[C@H](O)[C@H]2[C@]1(C=O)CCCC(C)(C)[C@H]1C(=O)[C@@H]3O [XEROPHILUSINE I] | 0.04 µM | 2.8 µM | 0.19 µM |
| C=C1C(=O)[C@]23[C@H](O)[C@H]1CC[C@H]2[C@]12[C@H](O)CCC(C)(C)[C@H]1[C@H](O)[C@]3(O)O[C@@H]2O [HEBEIRUBESCENSINS G] | 5.3 µM | > 10 µM | > 10 µM |
| CC(=O)O[C@H]1C[C@H]2C3=C(O[C@]4(CC3)C(=O)[C@@]35[C@@H]6O[C@H]7O[C@@]3(O)[C@@H](O)[C@@H]3C(C)(C)CCC[C@@]73[C@@H]5[C@@H](OC(C)=O)C[C@H]64)[C@@]34[C@@H]2O[C@H]2O[C@@]3(O)[C@@H](O)[C@@H]3C(C)(C)CCC[C@]23[C@H]14 [enanderinanin J] | > 10 µM | > 10 µM | > 10 µM |
| C=C1C(=O)[C@]23[C@H](O)[C@H]1CC[C@H]2[C@@]12C(O)O[C@@]3(O)[C@@H](O)[C@@H]1C(C)(C)CC[C@H]2O (stereo not given in full) [HEBEIRUBESCENSINS H] | 5.3 µM | > 10 µM | > 10 µM |
| C=C1C(=O)[C@@]23[C@@H]4O[C@H]5O[C@@]2(O)[C@@H](O)[C@@H]2C(C)(C)CCC[C@]52[C@@H]3[C@@H](O)C[C@@H]14 [MACROCALIN B] | > 10 µM | > 10 µM | > 10 µM |
| C=C1C(=O)[C@]23[C@H](O)[C@H]1C[C@H](O)[C@H]2[C@]12CCCC(C)(C)[C@H]1[C@H](O)[C@]3(O)OC2 [ROSTHORIN A] | 0.33 µM | 5.4 µM | 6.4 µM |
| COC[C@@H]1C(=O)[C@]23[C@H](O)[C@H]1C[C@H](OC(C)=O)[C@H]2[C@]12CCCC(C)(C)[C@H]1[C@H](O)[C@]3(O)OC2 [XEROPHILUSIN X1] | 1.5 µM | 3.9 µM | 1.9 µM |
| C=C1C(=O)[C@]23C[C@H]1CC[C@H]2[C@@]12CO[C@@]3(O)[C@@H](O)[C@@H]1[C@](C)(COC(C)=O)[C@@H](O)C[C@H]2O [MAOECRYSTAL I] | > 10 µM | 1.3 µM | > 10 µM |
| C=C1[C@@H]2C[C@H](OC(C)=O)[C@H]3[C@]45CCCC(C)(C)[C@H]4[C@H](OC(C)=O)[C@](O)(OC5)[C@]3([C@@H]2O)[C@H]1O [XEROPHILUSIN X] | > 10 µM | > 10 µM | > 10 µM |
| C=C1C(=O)[C@@]23[C@@H]4O[C@H]5O[C@@]2(O)[C@@H](O)[C@@H]2C(C)(C)CCC[C@]52[C@@H]3[C@@H](OC(C)=O)C[C@@H]14 [XEROPHILUSIN A] | 1.6 µM | > 10 µM | > 10 µM |
| C=C1C(=O)[C@]23[C@H](O)[C@H]1C[C@H](OC(C)=O)[C@H]2[C@]12CCCC(C)(C)[C@H]1[C@H](O)[C@]3(O)OC2 [XEROPHILUSIN K] | 1.4 µM | 5.6 µM | 2.2 µM |
| C=C1[C@@H](O)[C@]23[C@H](O)[C@H]1CC[C@H]2[C@@]12CO[C@@]3(O)[C@@H](O)[C@@H]1[C@](C)(CO)CC[C@H]2O [XEROPHILUSIN V] | > 10 µM | > 10 µM | > 10 µM |
| C=C1C(=O)[C@]23C[C@H]1C[C@@H](O)[C@H]2[C@]12CCC[C@@](C)(COC(C)=O)[C@H]1[C@H](O)[C@]3(O)OC2 [LONGIKAURIN D] | 0.56 µM | 0.34 µM | 0.56 µM |
| C=C1C(=O)[C@@]23C(=O)[C@@H](O)[C@@H]4C(C)(C)CCC[C@@]4(C=O)[C@@H]2[C@@H](O)C[C@@H]1[C@H]3O [XEROPHILUSIN II] | 1 µM | > 10 µM | 4.5 µM |
| C=C1C(=O)[C@]23C[C@H]1C[C@@H](O)[C@@H]2[C@@]1(CCC[C@@](C)(COC(C)=O)[C@H]1C=O)COC3=O [TRICHORABDAL B] | > 10 µM | > 10 µM | > 10 µM |
